Data: ChEMBL document CHEMBL4316637, “Highly Modified Lanostane Triterpenes from Fruiting Bodies of the Basidiomycete Tomophagus sp” (J Nat Prod, 2019)
Converted amounts (≈) assume the structure as drawn.

How the values were obtained:
[1] = system: Plasmodium falciparum; assay: Antimalarial activity against Plasmodium falciparum K1 infected in human type A+ erythrocytes incubated for 24 hrs followed by [G-3H]-hypoxanthine incorporation and measured after 18 hrs by liquid scintillation counting method; type: functional, organism-based
Summary of the method: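 P. falciparum K1 (multidrug-resistant strain), tested in duplicate with the microculture radioisotope technique; IC50 derived.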

[2] = system: Mycobacterium tuberculosis; assay: Antitubercular activity against Mycobacterium tuberculosis H37Ra by GFP based microplate assay; type: functional
Summary of the method: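 Whole-cell assay on M. tuberculosis H37Ra growth, read by green fluorescent protein signal in microplates; activity given as MIC in μg/mL.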

[3] = system: Vero; assay: Cytotoxicity against African green monkey Vero cells by GFP based microplate assay; type: cell-based; conditions: Chlorocebus sabaeus
Summary of the method: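 Vero cells (nonmalignant African green monkey kidney […]) tested with a green fluorescent protein microplate assay.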

SMILES: CC(=O)O[C@@H]1C[C@H]([C@H](C)[C@@H]2CC=C(C)C(=O)O2)[C@@]2(C)C[C@H](O)C3=C(CC[C@@H]4C(=C3)C=CC(=O)OC4(C)C)[C@]12C
- IC50 [1]: > 19 µM
- MIC [2]: > 50 µg/mL
- IC50 [3]: 34 µM

SMILES: CC(=O)O[C@]12CCC(=O)OC(C)(C)[C@@H]1CC=C1[C@]3(C)CC[C@H]([C@H](C)[C@@H]4CC=C(C)C(=O)O4)[C@@]3(C)C[C@H]3O[C@@]132
- IC50 [1]: > 18 µM
- MIC [2]: > 50 µg/mL
- IC50 [3]: > 92 µM

SMILES: CC1=C[C@H](O)[C@@H]([C@@H](C)[C@H]2C[C@@H](O)[C@@]3(C)C4=C(C=C5C=CC(=O)OC(C)(C)[C@@H]5CC4)CC[C@]23C)OC1=O
- IC50 [1]: > 20 µM
- MIC [2]: > 50 µg/mL
- IC50 [3]: 39 µM

SMILES: CC(=O)O[C@@H]1C[C@H]([C@H](C)[C@@H]2CC=C(C)C(=O)O2)[C@@]2(C)CCC3=C(CC[C@@H]4C(=CCC(=O)OC4(C)C)C3)[C@]12C
- IC50 [1]: 12 µM
- MIC [2]: > 50 µg/mL
- IC50 [3]: 94 µM

SMILES: CC1=CC[C@@H]([C@@H](C)[C@H]2CC[C@@]3(C)C4=C(CC[C@]23C)[C@@]2(C)[C@H](O)C[C@H](O)C(C)(C)[C@@H]2CC4)OC1=O
- IC50 [1]: > 21 µM
- MIC [2]: > 50 µg/mL
- IC50 [3]: > 106 µM

SMILES: CC1=CC[C@@H]([C@@H](C)[C@H]2C[C@@H](O)[C@@]3(C)C4=C(C=C5C=CC(=O)OC(C)(C)[C@@H]5CC4)CC[C@]23C)OC1=O
- IC50 [1]: 12 µM
- MIC [2]: 50 µg/mL (≈ 104 µM)
- IC50 [3]: 42 µM

SMILES: CC(=O)O[C@@H]1C[C@H]([C@H](C)[C@@H]2CC=C(C)C(=O)O2)[C@@]2(C)CCC3=C(CC[C@@H]4C(=C3)C=CC(=O)OC4(C)C)[C@]12C
- IC50 [1]: 18 µM
- MIC [2]: > 50 µg/mL
- IC50 [3]: 11 µM

SMILES: CC1=CC[C@@H]([C@@H](C)[C@H]2CC[C@@]3(C)C4=CC[C@H]5C(C)(C)OC[C@@]5(CCC(=O)O)C4=CC[C@]23C)OC1=O
- IC50 [1]: 5.1 µM
- MIC [2]: > 50 µg/mL
- IC50 [3]: > 104 µM

SMILES: CC1=C[C@H](O)[C@@H]([C@@H](C)[C@H]2CC[C@@]3(C)C4=C(CC[C@]23C)[C@@]2(C)CC[C@H](O)C(C)(C)[C@@H]2CC4)OC1=O
- IC50 [1]: > 21 µM
- MIC [2]: > 50 µg/mL
- IC50 [3]: 36 µM

SMILES: CC(=O)O[C@@H]1C[C@H]([C@H](C)[C@@H]2CC=C(C)C(=O)O2)[C@@]2(C)CCC3=C(CC[C@]4(C(C)(C)O)OC(=O)C=CC4=C3)[C@]12C
- IC50 [1]: > 19 µM
- MIC [2]: > 50 µg/mL
- IC50 [3]: 33 µM

SMILES: Cc1c2ccncc2c(C)c2c1[nH]c1ccccc12 [ELLIPTECINE]
- IC50 [3]: 3.1 µM

SMILES: CC(=O)O[C@]12CCC(=O)OC(C)(C)[C@@H]1CCC1=C2CC[C@]2(C)[C@@H]([C@H](C)[C@@H]3CC=C(C)C(=O)O3)CC[C@@]12C
- IC50 [1]: > 19 µM
- MIC [2]: > 50 µg/mL
- IC50 [3]: > 95 µM

SMILES: CC(=O)OC[C@@]1(CCC(=O)O)C2=CC[C@]3(C)[C@@H]([C@H](C)[C@@H]4CC=C(C)C(=O)O4)CC[C@@]3(C)C2=CC[C@H]1C(C)(C)O
- IC50 [1]: 5.5 µM
- MIC [2]: > 50 µg/mL
- IC50 [3]: 88 µM

SMILES: CC1=CC[C@@H]([C@@H](C)[C@H]2C[C@@H](O)[C@@]3(C)C4=C(C=C5C=CC(=O)OC(C)(C)[C@@H]5CC4)[C@@H](O)C[C@]23C)OC1=O
- IC50 [1]: > 20 µM
- MIC [2]: > 50 µg/mL
- IC50 [3]: > 101 µM

SMILES: CC1=CC[C@@H]([C@@H](C)[C@H]2CC[C@@]3(C)C4=C(C=C5C=CC(=O)OC(C)(C)[C@@H]5CC4)CC[C@]23C)OC1=O
- IC50 [1]: 18 µM
- MIC [2]: > 50 µg/mL
- IC50 [3]: > 108 µM

SMILES: CC1=CC[C@@H]([C@@H](C)[C@H]2CC[C@@]3(C)C4=C(CC[C@]23C)C[C@@]2(O)C=CC(=O)OC(C)(C)[C@@H]2CC4)OC1=O
- IC50 [1]: 19 µM
- MIC [2]: > 50 µg/mL
- IC50 [3]: 45 µM

SMILES: CC1=CC[C@@H]([C@@H](C)[C@H]2CC[C@@]3(C)C4=C(CC[C@]23C)[C@@]2(CO)CC[C@H](O)C(C)(C)[C@@H]2CC4)OC1=O
- IC50 [1]: > 21 µM
- MIC [2]: > 50 µg/mL
- IC50 [3]: > 106 µM

SMILES: CC(=O)OC(C)(C)[C@@H]1CC=C2C(=CC[C@]3(C)[C@@H]([C@H](C)[C@H]4OC(=O)C(C)=C[C@@H]4O)CC[C@@]23C)[C@@]12CCC(=O)OC2
- IC50 [1]: > 18 µM
- MIC [2]: > 50 µg/mL
- IC50 [3]: > 92 µM

SMILES: COC(=O)CC[C@]1(COC(C)=O)C2=CC[C@]3(C)[C@@H]([C@H](C)[C@H]4OC(=O)C(C)=C[C@@H]4O)CC[C@@]3(C)C2=CC[C@H]1C(C)(C)O
- IC50 [1]: 6.3 µM
- MIC [2]: > 50 µg/mL
- IC50 [3]: 32 µM

SMILES: NNC(=O)c1ccncc1 [ISONIAZID]
- MIC [2]: 0.047 µg/mL (≈ 0.343 µM)

SMILES: CC(=O)O[C@]12CCC(=O)OC(C)(C)[C@@H]1CCC1=C2CC[C@]2(C)[C@@H]([C@H](C)[C@H]3OC(=O)C(C)=C[C@@H]3O)CC[C@@]12C
- IC50 [1]: > 18 µM
- MIC [2]: > 50 µg/mL
- IC50 [3]: > 92 µM

SMILES: CC(=O)O[C@@H]1C[C@H]([C@H](C)[C@@H]2CC=C(C)C(=O)O2)[C@@]2(C)C[C@H](O)C3=C(CC[C@H]4C(C)(C)OC(=O)C=C[C@]45O[C@@H]35)[C@]12C
- IC50 [1]: > 18 µM
- MIC [2]: > 50 µg/mL
- IC50 [3]: > 90 µM

SMILES: CC(=O)O[C@@H]1C[C@H]([C@H](C)[C@H]2OC(=O)C(C)=C[C@@H]2O)[C@@]2(C)C[C@H](O)C3=C(CC[C@@H]4C(=C3)C=CC(=O)OC4(C)C)[C@]12C
- IC50 [1]: > 18 µM
- MIC [2]: > 50 µg/mL
- IC50 [3]: > 90 µM

SMILES: C[C@H]1[C@@H](O)O[C@@H]2O[C@@]3(C)CC[C@H]4[C@H](C)CC[C@@H]1[C@@]24OO3 [ARTENIMOL]
- IC50 [1]: 0.0028 µM

SMILES: CC(=O)[C@H]1C[C@@H](O)[C@@]2(C)C3=C(C=C4C=CC(=O)OC(C)(C)[C@@H]4CC3)[C@@H](O)C[C@]12C
- IC50 [1]: > 25 µM
- MIC [2]: > 50 µg/mL
- IC50 [3]: > 125 µM

SMILES: CC(=O)OC[C@]12CC[C@H](O)C(C)(C)[C@@H]1CCC1=C2CC[C@]2(C)[C@@H]([C@H](C)[C@H]3OC(=O)C(C)=C[C@@H]3O)CC[C@@]12C
- IC50 [1]: 6.6 µM
- MIC [2]: > 50 µg/mL
- IC50 [3]: 34 µM

SMILES: CC(=O)O[C@@H]1C[C@H]([C@H](C)[C@@H]2CC=C(C)C(=O)O2)[C@@]2(C)CC(=O)C3=C(CC[C@@H]4C(=C3)C=CC(=O)OC4(C)C)[C@]12C
- IC50 [1]: 10 µM
- MIC [2]: 50 µg/mL (≈ 93.2 µM)
- IC50 [3]: 92 µM

SMILES: CC(=O)[C@H]1C[C@@H](O)[C@@]2(C)C3=C(C=C4C=CC(=O)OC(C)(C)[C@@H]4CC3)CC[C@]12C
- IC50 [1]: > 26 µM
- MIC [2]: > 50 µg/mL
- IC50 [3]: > 130 µM

SMILES: CC1=CC[C@@]2(OC1=O)O[C@H]1O[C@H]3C[C@@]14[C@H](CC[C@@]4(C)C1=C3C=C3C=CC(=O)OC(C)(C)[C@@H]3CC1)[C@@H]2C
- IC50 [1]: > 20 µM
- MIC [2]: > 50 µg/mL
- IC50 [3]: > 102 µM

SMILES: CC(=O)O[C@@H]1C[C@H]([C@H](C)[C@H]2OC(=O)C(C)=C[C@@H]2O)[C@@]2(C)CC(=O)C3=C(CC[C@@H]4C(=C3)C=CC(=O)OC4(C)C)[C@]12C
- IC50 [1]: > 18 µM
- MIC [2]: > 50 µg/mL
- IC50 [3]: > 90 µM

SMILES: CC(=O)OC(C)(C)[C@@H]1CC=C2C(=CC[C@]3(C)[C@@H]([C@H](C)[C@@H]4CC=C(C)C(=O)O4)CC[C@@]23C)[C@@]12CCC(=O)OC2
- IC50 [1]: 7.7 µM
- MIC [2]: 50 µg/mL (≈ 95.3 µM)
- IC50 [3]: 38 µM

SMILES: CC(=O)O[C@@H]1C[C@H]([C@H](C)[C@H]2OC(=O)C(C)=C[C@@H]2O)[C@@]2(C)CCC3=C(CC[C@@H]4C(=C3)C=CC(=O)OC4(C)C)[C@]12C
- IC50 [1]: 7 µM
- MIC [2]: 50 µg/mL (≈ 92.8 µM)
- IC50 [3]: 22 µM

SMILES: CC1=CC[C@@H]([C@@H](C)[C@H]2CC[C@@]3(C)C4=C(CC[C@]23C)[C@@]2(C)CC[C@H](O)C(C)(C)[C@@H]2CC4)OC1=O
- IC50 [1]: > 22 µM
- MIC [2]: > 50 µg/mL
- IC50 [3]: > 110 µM

SMILES: CC(=O)OC[C@]12CCC(=O)C(C)(C)[C@@H]1CCC1=C2CC[C@]2(C)[C@@H]([C@H](C)[C@@H]3CC=C(C)C(=O)O3)CC[C@@]12C
- IC50 [1]: > 20 µM
- MIC [2]: > 50 µg/mL
- IC50 [3]: > 98 µM

SMILES: CC1=CC[C@]2(OC1=O)O[C@H]1O[C@H]3C[C@@]14[C@H](CC[C@@]4(C)C1=C3C=C3C=CC(=O)OC(C)(C)[C@@H]3CC1)[C@@H]2C
- IC50 [1]: > 20 µM
- MIC [2]: > 50 µg/mL
- IC50 [3]: > 102 µM

SMILES: CC1=CC[C@@H]([C@@H](C)[C@H]2C[C@@H](O)[C@@]3(C)C4=C(C=C5C=CC(=O)O[C@@]5(C(C)(C)O)CC4)CC[C@]23C)OC1=O
- IC50 [1]: > 20 µM
- MIC [2]: > 50 µg/mL
- IC50 [3]: > 101 µM

SMILES: CC1=CC[C@@H]([C@@H](C)[C@H]2CC[C@@]3(C)[C@@]45CC[C@@H](C(C)(C)O4)[C@]4(CCC(=O)OC4)C5=CC[C@]23C)OC1=O
- IC50 [1]: > 21 µM
- MIC [2]: > 50 µg/mL
- IC50 [3]: 98 µM

SMILES: COC(=O)CC[C@]1(COC(C)=O)C2=C(CC[C@H]1C(C)(C)O)[C@]1(C)CC[C@H]([C@H](C)[C@@H]3CC=C(C)C(=O)O3)[C@@]1(C)CC2
- IC50 [1]: 15 µM
- MIC [2]: 12.5 µg/mL (≈ 22.4 µM)
- IC50 [3]: 11 µM

SMILES: COC(=O)CC[C@]1(COC(C)=O)C2=CC[C@]3(C)[C@@H]([C@H](C)[C@@H]4CC=C(C)C(=O)O4)CC[C@@]3(C)C2=CC[C@H]1C(C)(C)O
- IC50 [1]: 8.1 µM
- MIC [2]: 50 µg/mL (≈ 89.8 µM)
- IC50 [3]: 32 µM

SMILES: CC(=O)OC[C@]12CC[C@H](O)C(C)(C)[C@@H]1CCC1=C2CC[C@]2(C)[C@@H]([C@H](C)[C@@H]3CC=C(C)C(=O)O3)CC[C@@]12C
- IC50 [1]: > 20 µM
- MIC [2]: > 50 µg/mL
- IC50 [3]: > 98 µM
